Reference: ChEMBL document CHEMBL1687841, “Molecular analysis of antimicrobial resistance mechanisms in Neisseria gonorrhoeae isolates from Ontario, Canada” (2011)
Converted amounts (≈) assume the structure as drawn.

Columns and labels:
[1] = system: Neisseria gonorrhoeae; assay: microbe, parasite or virus in culture; conditions: 24 h
[2] = system: Neisseria gonorrhoeae; assay: Antimicrobial activity against Neisseria gonorrhoeae clinical isolates harboring PBP2 XXXIV pattern, MAST 51 after 24 hrs by agar dilution method; type: functional
Summary of the method: (§1)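 Ontario clinical isolates grown on GC agar plus 1% defined growth supplement, 37°C, 5% CO2, 20 to 24 h, subcultured twice before testing. MICs by agar dilution per CLSI guidelines. QC strains: ATCC 49226 and 2008 WHO panel strains F, G, K, L, N, O, P. Genotypes deduced by PCR and sequencing of ponA, penA, porB, mtrR and its promoter.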

[3] = system: Neisseria gonorrhoeae; assay: Antimicrobial activity against Neisseria gonorrhoeae clinical isolates harboring porB G120K, A121D mutant gene, PBP1 L421P mutant gene, PBP2 XXXVIII pattern, deletion of nucleotide A from […] promoter, MAST 3563 after 24 hrs by agar dilution method; type: functional
Summary of the method: as §1

[4] = system: Neisseria gonorrhoeae; assay: Antimicrobial activity against Neisseria gonorrhoeae clinical isolates harboring porB A121S mutant gene, PBP1 L421P mutant gene, PBP2 XXXVIII pattern, deletion of nucleotide A from […] promoter, MAST 3116 after 24 hrs by agar dilution method; type: functional
Summary of the method: as §1

[5] = system: Neisseria gonorrhoeae; assay: Antimicrobial activity against Neisseria gonorrhoeae clinical isolates harboring porB G120K, A121D mutant gene, PBP1 L421P mutant gene, PBP2 XXXVIII pattern, deletion of nucleotide A from […] promoter, MAST 3158 after 24 hrs by agar dilution method; type: functional
Summary of the method: as §1

[6] = system: Neisseria gonorrhoeae; assay: Antimicrobial activity against Neisseria gonorrhoeae clinical isolates harboring porB G120K, A121D mutant gene, PBP1 L421P mutant gene, PBP2 XXXVIII pattern, insertion of nucleotide T from […] promoter, MAST 3158 after 24 hrs by agar dilution method; type: functional
Summary of the method: as §1

[7] = system: Neisseria gonorrhoeae; assay: Antimicrobial activity against Neisseria gonorrhoeae clinical isolates harboring PBP2 XXXV pattern, deletion of nucleotide A from […] promoter, MAST 546 after 24 hrs by agar dilution method; type: functional
Summary of the method: as §1

[8] = system: Neisseria gonorrhoeae; assay: Antimicrobial activity against Neisseria gonorrhoeae clinical isolates harboring porB G120K, A121D mutant gene, PBP2 XXXVIII pattern, deletion of nucleotide A from […] promoter, MAST 3158 after 24 hrs by agar dilution method; type: functional
Summary of the method: as §1

[9] = system: Neisseria gonorrhoeae; assay: Antimicrobial activity against Neisseria gonorrhoeae clinical isolates harboring porB G120K, A121D mutant gene, PBP1 L421P mutant gene, PBP2 XXXIV pattern, deletion of nucleotide A from […] promoter, MAST 225 after 24 hrs by agar dilution method; type: functional
Summary of the method: as §1

[10] = system: Neisseria gonorrhoeae; assay: Antimicrobial activity against Neisseria gonorrhoeae clinical isolates assessed as percent resistant isolates after 24 hrs by agar dilution method; type: functional
[11] = system: Neisseria gonorrhoeae; assay: Antimicrobial activity against Neisseria gonorrhoeae clinical isolates assessed as percent susceptible isolates after 24 hrs by agar dilution method; type: functional
[12] = system: Neisseria gonorrhoeae; assay: Antimicrobial activity against Neisseria gonorrhoeae clinical isolates harboring PBP2 XXXVIII pattern, deletion of nucleotide A from […] promoter, MAST 3553 after 24 hrs by agar dilution method; type: functional
Summary of the method: as §1

[13] = system: Neisseria gonorrhoeae; assay: Antimicrobial activity against Neisseria gonorrhoeae clinical isolates harboring PBP1 L421P mutant gene, PBP2 XXXVII pattern, deletion of nucleotide A from […] promoter, MtrR G45D mutant MAST 299 after 24 hrs by agar dilution method; type: functional
Summary of the method: as §1

[14] = system: Neisseria gonorrhoeae; assay: Antimicrobial activity against Neisseria gonorrhoeae clinical isolates harboring porB G120K, A121D mutant gene, PBP1 L421P mutant gene, PBP2 XXXVIII pattern, deletion of nucleotide A from […] promoter, MAST 3570 after 24 hrs by agar dilution method; type: functional
Summary of the method: as §1

[15] = system: Neisseria gonorrhoeae; assay: Antimicrobial activity against Neisseria gonorrhoeae clinical isolates harboring porB G120K, A121D mutant gene, PBP2 XXXVI pattern, deletion of nucleotide A from […] promoter, MAST 3596 after 24 hrs by agar dilution method; type: functional
Summary of the method: as §1

[16] = system: Neisseria gonorrhoeae; assay: Antimicrobial activity against Neisseria gonorrhoeae clinical isolates after 24 hrs by agar dilution method; type: functional

Row | SMILES | MIC [1] | MIC [2] | MIC [3] | MIC [4] | MIC [5] | MIC [6] | MIC [7] | MIC [8] | MIC [9] | Activity [10] | Activity [11] | MIC [12] | MIC [13] | MIC [14] | MIC [15] | MIC50 [16] | MIC90 [16] | MIC [16]
1 | CC[C@H]1OC(=O)[C@H](C)[C@@H](O[C@H]2C[C@@](C)(OC)[C@@H](O)[C@H](C)O2)[C@H](C)[C@@H](O[C@@H]2O[C@H](C)C[C@H](N(C)C)[C@H]2O)[C@](C)(O)C[C@@H](C)CN(C)[C@H](C)[C@@H](O)[C@]1(C)O [AZITHROMYCIN] | 0.25 µg/mL (≈ 0.334 µM) | – | – | – | – | – | – | – | – | – | – | – | – | – | – | – | – | –
2 | C=CC1=C(C(=O)O)N2C(=O)[C@@H](NC(=O)/C(=N\OCC(=O)O)c3csc(N)n3)[C@H]2SC1 [CEFIXIME] | – | 0.125 µg/mL (≈ 0.276 µM) | 0.125 µg/mL (≈ 0.276 µM) | 0.125 µg/mL (≈ 0.276 µM) | 0.125 µg/mL (≈ 0.276 µM) | 0.125 µg/mL (≈ 0.276 µM) | 0.125 µg/mL (≈ 0.276 µM) | 0.25 µg/mL (≈ 0.551 µM) | 0.25 µg/mL (≈ 0.551 µM) | 0% | 100% | 0.125 µg/mL (≈ 0.276 µM) | 0.25 µg/mL (≈ 0.551 µM) | 0.125 µg/mL (≈ 0.276 µM) | 0.125 µg/mL (≈ 0.276 µM) | ≤ 0.03 µg/mL | ≤ 0.03 µg/mL | –
3 | CO/N=C(\C(=O)N[C@@H]1C(=O)N2C(C(=O)O)=C(CSc3nc(=O)c(O)nn3C)CS[C@H]12)c1csc(N)n1 [CEFTRIAXONE] | – | 0.063 µg/mL (≈ 0.114 µM) | 0.063 µg/mL (≈ 0.114 µM) | 0.063 µg/mL (≈ 0.114 µM) | 0.063 µg/mL (≈ 0.114 µM) | 0.063 µg/mL (≈ 0.114 µM) | 0.125 µg/mL (≈ 0.225 µM) | 0.125 µg/mL (≈ 0.225 µM) | 0.125 µg/mL (≈ 0.225 µM) | 0% | 100% | 0.032 µg/mL (≈ 0.0577 µM) | 0.125 µg/mL (≈ 0.225 µM) | 0.063 µg/mL (≈ 0.114 µM) | 0.125 µg/mL (≈ 0.225 µM) | ≤ 0.03 µg/mL | ≤ 0.06 µg/mL | –
4 | CC[C@H]1OC(=O)[C@H](C)[C@@H](O[C@H]2C[C@@](C)(OC)[C@@H](O)[C@H](C)O2)[C@H](C)[C@@H](O[C@@H]2O[C@H](C)C[C@H](N(C)C)[C@H]2O)[C@](C)(O)C[C@@H](C)C(=O)[C@H](C)[C@@H](O)[C@]1(C)O [ERYTHROMYCIN] | – | – | – | – | – | – | – | – | – | 22.8% | 77.2% | – | – | – | – | ≤ 1 µg/mL | 2 µg/mL (≈ 2.73 µM) | ≤ 1 µg/mL
5 | CC1(C)S[C@@H]2[C@H](NC(=O)Cc3ccccc3)C(=O)N2[C@H]1C(=O)O [PENICILLIN G] | – | 1 µg/mL (≈ 2.99 µM) | 1 µg/mL (≈ 2.99 µM) | 2 µg/mL (≈ 5.98 µM) | 1 µg/mL (≈ 2.99 µM) | 1 µg/mL (≈ 2.99 µM) | 1 µg/mL (≈ 2.99 µM) | 1 µg/mL (≈ 2.99 µM) | 2 µg/mL (≈ 5.98 µM) | 12.1% | 10.7% | 0.5 µg/mL (≈ 1.5 µM) | 2 µg/mL (≈ 5.98 µM) | 2 µg/mL (≈ 5.98 µM) | 0.5 µg/mL (≈ 1.5 µM) | 0.25 µg/mL (≈ 0.748 µM) | 2 µg/mL (≈ 5.98 µM) | –
6 | CN[C@@H]1[C@H](O)[C@H](NC)[C@H]2O[C@@]3(O)C(=O)C[C@@H](C)O[C@H]3O[C@@H]2[C@H]1O [SPECTINOMYCIN] | – | – | – | – | – | – | – | – | – | 0% | 100% | – | – | – | – | ≤ 32 µg/mL | ≤ 32 µg/mL | –
7 | CN(C)[C@@H]1C(O)=C(C(N)=O)C(=O)[C@@]2(O)C(O)=C3C(=O)c4c(O)cccc4[C@@](C)(O)[C@H]3C[C@@H]12 [TETRACYCLINE] | – | – | – | – | – | – | – | – | – | 25.5% | 27.5% | – | – | – | – | 0.5 µg/mL (≈ 1.13 µM) | 2 µg/mL (≈ 4.5 µM) | –
